ChEMBL document CHEMBL1146365, “Synthesis and biological evaluation of new N-(2-hydroxy-4(or 5)-nitro/aminophenyl)benzamides and phenylacetamides as antimicrobial agents” (2007)
Converted amounts (≈) assume the structure as drawn.

Tests used:
Klebsiella pneumoniae [1] = test: Antibacterial activity against Klebsiella pneumoniae RSHM 574 assessed after 24 hrs by serial dilution method
Bacillus subtilis [2] = test: Antibacterial activity against Bacillus subtilis ATCC 6633 assessed after 24 hrs by serial dilution method; format: functional
Outline: (§1)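 Strains were subcultured twice on MHA at 37 °C overnight. Inoculum was diluted from McFarland 0.5 to 10^5 cfu/ml, giving 10^4 cfu/ml in wells. Solvent, medium and organism-only controls were included. Incubated 37 °C, humid chamber, 24 h, in triplicate. MIC = lowest concentration with no macroscopic growth.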

Candida albicans [3] = test: Antifungal activity against Candida albicans ATCC 10231 assessed after 48 hrs by serial dilution method; format: functional; conditions: ATCC 10231, 48 h
Outline: (§2)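 Broth microdilution per CLSI M27-A in RPMI-1640 with L-glutamine, MOPS-buffered pH 7, with 2-fold compound dilutions. Yeasts were subcultured twice on SDA at 35 °C for 24–48 h. Inoculum was diluted from McFarland 0.5 to 10^4 cfu/ml, giving 10^3 cfu/ml in wells. Incubated 35 °C, humid chamber, 48 h, in triplicate. MIC = lowest concentration with no macroscopic growth.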

Klebsiella pneumoniae [4] = test: Antibacterial activity against Klebsiella pneumoniae isolate assessed after 24 hrs by serial dilution method; format: functional
Outline: as §1

Escherichia coli [5] = test: Antibacterial activity against Escherichia coli isolate assessed after 24 hrs by serial dilution method; format: functional
Outline: as §1

Staphylococcus aureus [6] = test: Antibacterial activity against drug-resistant Staphylococcus aureus assessed after 24 hrs by serial dilution method
Escherichia coli [7] = test: Antibacterial activity against Escherichia coli ATCC assessed after 24 hrs by serial dilution method
Bacillus subtilis [8] = test: Antibacterial activity against drug-resistant Bacillus subtilis assessed after 24 hrs by serial dilution method
Pseudomonas aeruginosa [9] = test: Antibacterial activity against Pseudomonas aeruginosa isolate assessed after 24 hrs by serial dilution method; format: functional
Outline: as §1

Staphylococcus aureus [10] = test: Antibacterial activity against Staphylococcus aureus ATCC 25923 assessed after 24 hrs by serial dilution method; format: functional
Outline: as §1

Candida albicans [11] = test: Antifungal activity against Candida albicans isolate assessed after 48 hrs by serial dilution method; format: functional
Outline: as §2

Pseudomonas aeruginosa [12] = test: Antibacterial activity against Pseudomonas aeruginosa ATCC […] assessed after 24 hrs by serial dilution method
Escherichia coli [13] = test: Antibacterial activity against Escherichia coli ATCC 25922 assessed after 24 hrs by serial dilution method

Nc1ccc(NC(=O)c2ccc(Br)cc2)c(O)c1
MIC (Klebsiella pneumoniae [1]): 250 µg/mL (≈ 814 µM)
MIC (Bacillus subtilis [2]; ATCC 6633, 24 h): 62.5 µg/mL (≈ 203 µM)
MIC (Candida albicans [3]): 250 µg/mL (≈ 814 µM)
MIC (Klebsiella pneumoniae [4]): 250 µg/mL (≈ 814 µM)
MIC (Escherichia coli [5]): 250 µg/mL (≈ 814 µM)
MIC (Staphylococcus aureus [6]): 7.8 µg/mL (≈ 25.4 µM)
MIC (Escherichia coli [7]): 125 µg/mL (≈ 407 µM)
MIC (Bacillus subtilis [8]): 31.2 µg/mL (≈ 102 µM)
MIC (Pseudomonas aeruginosa [9]): 250 µg/mL (≈ 814 µM)
MIC (Staphylococcus aureus [10]; ATCC 25923, 24 h): 125 µg/mL (≈ 407 µM)
MIC (Candida albicans [11]): 125 µg/mL (≈ 407 µM)
MIC (Pseudomonas aeruginosa [12]): 250 µg/mL (≈ 814 µM)

CC(C)(C)c1ccc(C(=O)Nc2ccc([N+](=O)[O-])cc2O)cc1
MIC (Klebsiella pneumoniae [1]): 125 µg/mL (≈ 398 µM)
MIC (Bacillus subtilis [2]; ATCC 6633, 24 h): 7.8 µg/mL (≈ 24.8 µM)
MIC (Candida albicans [3]): 250 µg/mL (≈ 795 µM)
MIC (Klebsiella pneumoniae [4]): 250 µg/mL (≈ 795 µM)
MIC (Escherichia coli [5]): 250 µg/mL (≈ 795 µM)
MIC (Staphylococcus aureus [6]): 1.95 µg/mL (≈ 6.2 µM)
MIC (Escherichia coli [7]): 125 µg/mL (≈ 398 µM)
MIC (Bacillus subtilis [8]): 15.6 µg/mL (≈ 49.6 µM)
MIC (Pseudomonas aeruginosa [9]): 250 µg/mL (≈ 795 µM)
MIC (Staphylococcus aureus [10]; ATCC 25923, 24 h): 7.8 µg/mL (≈ 24.8 µM)
MIC (Candida albicans [11]): 125 µg/mL (≈ 398 µM)
MIC (Pseudomonas aeruginosa [12]): 125 µg/mL (≈ 398 µM)

GENTAMICIN SULFATE
MIC (Klebsiella pneumoniae [1]): > 4100 µg/mL
MIC (Bacillus subtilis [2]): 512 µg/mL
MIC (Klebsiella pneumoniae [4]): 1020 µg/mL
MIC (Escherichia coli [5]): 0.97 µg/mL
MIC (Staphylococcus aureus [6]): 1020 µg/mL
MIC (Bacillus subtilis [8]): 2050 µg/mL
MIC (Pseudomonas aeruginosa [9]): 1020 µg/mL
MIC (Staphylococcus aureus [10]): > 4100 µg/mL
MIC (Escherichia coli [13]): 1020 µg/mL

CCc1ccc(C(=O)Nc2ccc(N)cc2O)cc1
MIC (Klebsiella pneumoniae [1]): 125 µg/mL (≈ 488 µM)
MIC (Bacillus subtilis [2]; ATCC 6633, 24 h): 250 µg/mL (≈ 975 µM)
MIC (Candida albicans [3]): 125 µg/mL (≈ 488 µM)
MIC (Klebsiella pneumoniae [4]): 250 µg/mL (≈ 975 µM)
MIC (Escherichia coli [5]): 250 µg/mL (≈ 975 µM)
MIC (Staphylococcus aureus [6]): 7.8 µg/mL (≈ 30.4 µM)
MIC (Escherichia coli [7]): 125 µg/mL (≈ 488 µM)
MIC (Bacillus subtilis [8]): 31.2 µg/mL (≈ 122 µM)
MIC (Pseudomonas aeruginosa [9]): 250 µg/mL (≈ 975 µM)
MIC (Staphylococcus aureus [10]; ATCC 25923, 24 h): 125 µg/mL (≈ 488 µM)
MIC (Candida albicans [11]): 125 µg/mL (≈ 488 µM)
MIC (Pseudomonas aeruginosa [12]): 250 µg/mL (≈ 975 µM)

O=C(Nc1ccc([N+](=O)[O-])cc1O)c1ccccc1
MIC (Klebsiella pneumoniae [1]): 125 µg/mL (≈ 484 µM)
MIC (Bacillus subtilis [2]; ATCC 6633, 24 h): 31.2 µg/mL (≈ 121 µM)
MIC (Candida albicans [3]): 62.5 µg/mL (≈ 242 µM)
MIC (Klebsiella pneumoniae [4]): 250 µg/mL (≈ 968 µM)
MIC (Escherichia coli [5]): 250 µg/mL (≈ 968 µM)
MIC (Staphylococcus aureus [6]): 125 µg/mL (≈ 484 µM)
MIC (Escherichia coli [7]): 125 µg/mL (≈ 484 µM)
MIC (Bacillus subtilis [8]): 31.2 µg/mL (≈ 121 µM)
MIC (Pseudomonas aeruginosa [9]): 250 µg/mL (≈ 968 µM)
MIC (Staphylococcus aureus [10]; ATCC 25923, 24 h): 62.5 µg/mL (≈ 242 µM)
MIC (Candida albicans [11]): 125 µg/mL (≈ 484 µM)
MIC (Pseudomonas aeruginosa [12]): 125 µg/mL (≈ 484 µM)

O=C(Cc1ccc(F)cc1)Nc1ccc([N+](=O)[O-])cc1O
MIC (Klebsiella pneumoniae [1]): 250 µg/mL (≈ 861 µM)
MIC (Bacillus subtilis [2]; ATCC 6633, 24 h): 250 µg/mL (≈ 861 µM)
MIC (Candida albicans [3]): 125 µg/mL (≈ 431 µM)
MIC (Klebsiella pneumoniae [4]): 125 µg/mL (≈ 431 µM)
MIC (Escherichia coli [5]): 250 µg/mL (≈ 861 µM)
MIC (Staphylococcus aureus [6]): 62.5 µg/mL (≈ 215 µM)
MIC (Escherichia coli [7]): 125 µg/mL (≈ 431 µM)
MIC (Bacillus subtilis [8]): 31.2 µg/mL (≈ 108 µM)
MIC (Pseudomonas aeruginosa [9]): 250 µg/mL (≈ 861 µM)
MIC (Staphylococcus aureus [10]; ATCC 25923, 24 h): 125 µg/mL (≈ 431 µM)
MIC (Candida albicans [11]): 125 µg/mL (≈ 431 µM)
MIC (Pseudomonas aeruginosa [12]): 125 µg/mL (≈ 431 µM)
